# Measurements: ChEMBL document CHEMBL4680142, “Thiazolidine-2,4-dione-based irreversible allosteric IKK-β kinase inhibitors: Optimization into in vivo active anti-inflammatory agents” (Eur J Med Chem, 2020)
# Calls of active or inactive are those of the source. No cut-off for these calls is given here.
# Columns and labels:
# [1] = target: T1, Inhibitor of nuclear factor kappa-B kinase subunit beta (Homo sapiens, UniProt O14920); experiment: Allosteric inhibition of IKKbeta (unknown origin) using 5FAM-GRHDSGLDSMK-NH2 as substrate pretreated for 10 mins followed measured after 2 hrs by TR-FRET assay
# T1 sequence (O14920 whole entry): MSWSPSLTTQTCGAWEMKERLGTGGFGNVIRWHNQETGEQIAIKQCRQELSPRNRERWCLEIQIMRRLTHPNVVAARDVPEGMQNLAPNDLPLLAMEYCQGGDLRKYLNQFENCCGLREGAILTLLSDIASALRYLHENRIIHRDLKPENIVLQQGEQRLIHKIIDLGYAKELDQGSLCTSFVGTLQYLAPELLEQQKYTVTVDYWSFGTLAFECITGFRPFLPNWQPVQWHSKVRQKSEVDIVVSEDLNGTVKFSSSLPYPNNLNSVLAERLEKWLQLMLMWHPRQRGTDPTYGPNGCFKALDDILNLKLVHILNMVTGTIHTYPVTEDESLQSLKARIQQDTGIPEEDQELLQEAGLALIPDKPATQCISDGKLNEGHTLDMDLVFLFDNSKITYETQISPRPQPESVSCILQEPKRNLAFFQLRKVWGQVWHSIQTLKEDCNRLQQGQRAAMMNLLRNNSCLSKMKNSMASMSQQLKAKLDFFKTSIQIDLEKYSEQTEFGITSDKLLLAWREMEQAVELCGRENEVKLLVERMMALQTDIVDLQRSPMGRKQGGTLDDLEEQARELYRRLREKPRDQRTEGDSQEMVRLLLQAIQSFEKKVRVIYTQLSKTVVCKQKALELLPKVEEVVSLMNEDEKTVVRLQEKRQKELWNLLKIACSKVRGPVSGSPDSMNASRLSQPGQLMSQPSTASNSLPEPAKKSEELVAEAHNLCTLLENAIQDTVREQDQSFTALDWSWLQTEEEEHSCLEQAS
# Method in brief: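 Enzyme: 0.5 µg/mL IKK2, in 10 mM Tris-HCl pH 7.2, 10 mM MgCl2, 0.05% NaN3, 1 mM DTT, 0.01% Tween-20. Compound at 10 µM pre-incubated 10 min, then 1 µM 5-FAM IκBα peptide and 3 µM ATP added. Reaction 2 h at room temperature. IMAP binding reagent/terbium detection mix added 15 h before reading. TR-FRET read with 340 nm excitation, emission 495/520 nm. Percent inhibition or IC50 derived.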
# [2] = Cytotoxicity against non-stimulated mouse RAW264.7 cells upto 10 uM after 24 hrs by MTT assay; conditions: raw264.7, 24 h
# [3] = test system: RAW264.7; experiment: Antiinflammatory activity against mouse RAW264.7 cells assessed as reduction in LPS-induced PGE2 production at 10 uM incubated for 1 hr followed by LPS stimulation and measured after 24 hrs by ELISA (reference value: 33.64 ng/ml); type: functional
# Method in brief: (§1)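 RAW 264.7 cells (DMEM, 10% FBS, 37 °C, 5% CO2) plated at 2×10^5 cells/mL and left overnight. Compounds (0.1, 1, 10 µM) or NS-398 given for 1 h, then LPS 10 ng/mL for 24 h. Culture medium assayed by ELISA: competitive colorimetric for PGE2/TNF-α, mouse DuoSet for TNF-α/IL-6. IC50 is the concentration lowering the mediator to 50%.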
# [4] = test system: RAW264.7; experiment: Antiinflammatory activity against mouse RAW264.7 cells assessed as reduction in LPS-induced NO level incubated for 1 hr followed by LPS stimulation and measured after 24 hrs by Griess reagent based assay; type: functional, cell-based
# Method in brief: (§2)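 RAW 264.7 cells in 24-well plates received compounds (0.1, 1, 10 µM) or L-NIL 40 µM positive control, then LPS 1 µg/mL for 24 h. Nitrite in the medium measured by Griess reaction as an NO surrogate. Values referenced to levels before and after LPS stimulation.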
# [5] = Effect on NO production in non-stimulated mouse RAW264.7 cells at 10 uM after 24 hrs by Griess reagent based assay; conditions: raw264.7, 24 h
# [6] = test system: RAW264.7; experiment: Antiinflammatory activity against mouse RAW264.7 cells assessed as reduction in LPS-induced IL-6 level incubated for 1 hr followed by LPS stimulation and measured after 24 hrs by ELISA; type: functional, cell-based; method in brief: as §1
# [7] = test system: RAW264.7; experiment: Antiinflammatory activity against mouse RAW264.7 cells assessed as reduction in LPS-induced PGE2 level incubated for 1 hr followed by LPS stimulation and measured after 24 hrs by ELISA; type: functional, cell-based; method in brief: as §1
# [8] = test system: RAW264.7; experiment: Antiinflammatory activity against mouse RAW264.7 cells assessed as reduction in LPS-induced TNF-alpha level incubated for 1 hr followed by LPS stimulation and measured after 24 hrs by ELISA; type: functional, cell-based; method in brief: as §1
# [9] = test system: RAW264.7; experiment: Cytotoxicity against mouse RAW264.7 cells assessed as reduction in cell viability at 6 uM incubated for 24 hrs by MTT assay; type: cell-based; conditions: raw264.7, 24 h
# Method in brief: (§3)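 MTT viability in RAW 264.7 cells seeded at 1×10^5 cells/mL and incubated overnight. Compounds added with or without LPS (1 µg/mL) for 24 h. MTT for 4 h at 37 °C, formazan dissolved in DMSO, absorbance read at 540 nm. IC80 is the concentration reducing viability to 80% with LPS.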
# [10] = test system: RAW264.7; experiment: Antiinflammatory activity against mouse RAW264.7 cells assessed as reduction in LPS-induced PGE2 production at 0.1 to 1 uM incubated for 1 hr followed by LPS stimulation and measured after 24 hrs by ELISA; type: functional, cell-based; conditions: dose 0.1-1 µM, time 25.0 hrs; method in brief: as §1
# [11] = test system: RAW264.7; experiment: Cytotoxicity against mouse RAW264.7 cells assessed as reduction in cell viability incubated for 24 hrs in presence of LPS by MTT assay; type: cell-based; conditions: RAW264.7, 24 h; method in brief: as §3
# [12] = test system: RAW264.7; experiment: Antiinflammatory activity against mouse RAW264.7 cells assessed as reduction in LPS-induced TNF-alpha level at 10 uM incubated for 1 hr followed by LPS stimulation and measured after 24 hrs by ELISA relative to control; type: functional; conditions: time 25 hrs; method in brief: as §1
# [13] = test system: RAW264.7; experiment: Antiinflammatory activity against mouse RAW264.7 cells assessed as reduction in LPS-induced TNF-alpha level at 0.1 to 1 uM incubated for 1 hr followed by LPS stimulation and measured after 24 hrs by ELISA; type: functional, cell-based; conditions: dose 0.1-1 µM, time 25.0 hrs; method in brief: as §1
# [14] = test system: RAW264.7; experiment: Antiinflammatory activity against mouse RAW264.7 cells assessed as reduction in LPS-induced PGE2 production at […] incubated for 1 hr followed by LPS stimulation and measured after 24 hrs by ELISA (reference value: 33.64 ng/ml); type: functional; conditions: time 25 hrs
# [15] = test system: RAW264.7; experiment: Antiinflammatory activity against mouse RAW264.7 cells assessed as reduction in LPS-induced NO level at 40 uM incubated for 1 hr followed by LPS stimulation and measured after 24 hrs by Griess reagent based assay; type: functional, cell-based; method in brief: as §2
structure (smiles),measurement,setting,value
CC(=O)Nc1ccc(Oc2ccc(/C=C3\SC(=O)N(c4ccc(OCCCCCN5CCN(C)CC5)cc4)C3=O)cc2)cc1,IC50,[1],1710 nM
CN1CCN(CCCCCOc2ccc(N3C(=O)S/C(=C\c4ccc(Oc5ccc(Br)cc5)cc4)C3=O)cc2)CC1,IC50,[1],430 nM
Cc1ccc(Oc2ccc(/C=C3\SC(=O)N(c4cccc(OCCCCCN5CCN(C)CC5)c4)C3=O)cc2)cc1,IC50,[1],2730 nM
CN1CCN(CCCCCOc2cccc(N3C(=O)S/C(=C\c4ccc(Oc5ccc(Cl)cc5)cc4)C3=O)c2)CC1,Activity,[2],Non-Toxic
same,Activity,[3]; time 25 hrs,13.87 ng/mL
same,IC50,[4],> 10000 nM
same,Activity,[5],Non-Toxic
same,IC50,[6],> 10000 nM
same,IC50,[7],8520 nM
same,IC50,[1],2610 nM
same,IC50,[8],> 10000 nM
same,Activity,[9],Non-Toxic
same,Activity,[10],inactive
same,IC80,[11],> 10000 nM
same,inhibition at 10 µM,[12],44%
CN1CCN(CCCCCOc2ccc(N3C(=O)S/C(=C\c4ccc(Oc5ccc(Cl)cc5)cc4)C3=O)cc2)CC1,IC50,[1],700 nM
COc1ccc(Oc2ccc(/C=C3\SC(=O)N(c4cccc(OCCCCCN5CCN(C)CC5)c4)C3=O)cc2)cc1,IC50,[1],2430 nM
CN1CCN(CCCCCOc2cccc(N3C(=O)S/C(=C\c4ccc(Oc5ccc(F)cc5)cc4)C3=O)c2)CC1,Activity,[2],Non-Toxic
same,Activity,[3]; time 25.0 hrs,inactive
same,inhibition,[13],inactive
same,IC50,[4],> 10000 nM
same,Activity,[5],Non-Toxic
same,IC50,[6],> 10000 nM
same,IC50,[7],> 10000 nM
same,IC50,[1],6060 nM
same,IC50,[8],7870 nM
same,Activity,[9],Non-Toxic
same,Activity,[10],inactive
same,IC80,[11],4430 nM
same,inhibition at 10 µM,[12],71%
CN1CCN(CCCCCOc2cccc(N3C(=O)S/C(=C\c4ccc(Oc5ccc(C#N)cc5)cc4)C3=O)c2)CC1,IC50,[1],840 nM
COc1ccc(Oc2ccc(/C=C3\SC(=O)N(c4ccc(OCCCCCN5CCN(C)CC5)cc4)C3=O)cc2)cc1,IC50,[1],700 nM
CN1CCN(CCCCCOc2cccc(N3C(=O)S/C(=C\c4ccc(Oc5ccc(Br)cc5)cc4)C3=O)c2)CC1,IC50,[1],2670 nM
CN1CCN(CCCCCOc2ccc(N3C(=O)S/C(=C\c4ccc(Oc5ccc(F)cc5)cc4)C3=O)cc2)CC1,IC50,[1],600 nM
CN1CCN(CCCCCOc2cccc(N3C(=O)S/C(=C\c4ccc(Oc5ccc(N)cc5)cc4)C3=O)c2)CC1,IC50,[1],8070 nM
CS(=O)(=O)Nc1ccc([N+](=O)[O-])cc1OC1CCCCC1 [NS-398],Activity,[14],12.02 ng/mL
CC(=N)NCCCC[C@H](N)C(=O)O,Activity,[15],Active
Cc1ccc(Oc2ccc(/C=C3\SC(=O)N(c4ccc(OCCCCCN5CCN(C)CC5)cc4)C3=O)cc2)cc1,IC50,[1],870 nM
CN1CCN(CCCOc2ccc(N3C(=O)S/C(=C\c4ccc(Oc5ccc(F)cc5)cc4)C3=O)cc2)CC1,IC50,[1],670 nM
CN1CCN(CCCCCOc2ccc(N3C(=O)S/C(=C\c4ccc(Oc5ccc(N)cc5)cc4)C3=O)cc2)CC1,IC50,[1],2610 nM
